APP 5'UTR act – activates APP 5'UTR luciferase reporter. SH-SY5Y APP 5'UTR luciferase reporter, luminescence; zero percent = DMSO vehicle wells. activation, % at 2 µM. 190,000 tested, 1% active;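 active = activation above a set limit, based on mean plus 3 SD of controls, cut at about 140% in these data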
PPC-1+TRAIL kill – kills PPC-1 cancer cells in the presence of TRAIL; 220,000 tested, 0.41% active; PPC-1 cells + TRAIL, ATPLite viability luminescence; cell killing (% activity), % at 4 µM or 5 µM; AID 1443;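 active = cell killing above 50% in the first pass at 4 µM, then a duplicate retest at 5 µM averaging 50% or more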
NF-kB expr up – raises NF-kB expression in human neuronal cells | NF-kB reporter expression; active compounds read high | fold change at 12.5 µM | 190,000 tested, 1.6% active; in the data active = fold change above about 3.3
C8 TRAIL sens – sensitizes caspase-8 expressing cells to TRAIL. NB7+C8 cells + TRAIL, ATPlite viability luminescence. inhibition (viability loss, TRAIL sensitization), % at 10 µM. 360,000 tested, 1% active. AID 624354;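 active = compounds causing at least 50% loss of cell viability in the single-dose screen, relative to plate controls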
FLuc inh counter – inhibits firefly luciferase, flagging false hits in luciferase inhibition screens | AID 1006 | inhibition, % at 10 µM | 200,000 tested, 1.5% active | ATPLite firefly luciferase biochemical luminescence, 10 min | P08659;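 active = inhibition above about 50% when tested at 10 µM, limit read from the data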
Target sequence (P08659 whole entry, looked up): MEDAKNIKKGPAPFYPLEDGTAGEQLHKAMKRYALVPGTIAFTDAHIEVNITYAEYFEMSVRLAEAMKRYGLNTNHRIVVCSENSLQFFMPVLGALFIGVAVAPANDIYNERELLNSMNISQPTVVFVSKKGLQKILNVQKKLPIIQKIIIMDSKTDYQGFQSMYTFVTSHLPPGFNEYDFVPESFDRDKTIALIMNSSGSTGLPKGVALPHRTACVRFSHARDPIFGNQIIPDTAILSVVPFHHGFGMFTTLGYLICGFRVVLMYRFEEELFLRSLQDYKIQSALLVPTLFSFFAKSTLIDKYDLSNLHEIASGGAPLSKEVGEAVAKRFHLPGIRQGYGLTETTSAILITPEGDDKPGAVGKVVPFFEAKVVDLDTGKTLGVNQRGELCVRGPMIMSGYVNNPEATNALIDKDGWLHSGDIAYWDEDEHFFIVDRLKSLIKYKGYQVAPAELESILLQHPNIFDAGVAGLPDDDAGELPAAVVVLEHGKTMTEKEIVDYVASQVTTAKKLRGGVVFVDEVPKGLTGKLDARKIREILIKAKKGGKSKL
FLuc act counter – affects firefly luciferase, flagging false hits in luciferase stimulation screens; AID 1027; ATPlite luciferase biochemical, luminescence, 10 min; 0 = ATP-free wells, 1 = DMSO control; 200,000 tested, under 10 active; activation factor at 10 µM;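 active = luciferase activation factor, scaled between plate controls, of at least 2 with compound at 10 µM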
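test system = cell-free luciferase reagent | medium = PBS as buffer for the ATP substrate | dosing = test compounds dosed from 2 mM stocks in 100% DMSO | incubation = 10 min at ambient temperature | detection = luminescence measurement of luciferase light output | benchmarks = low control with PBS replacing ATP, high control enzyme plus ATP without compound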
A number is an active result; . = inactive; / = no result given. Shown are actives, neighbours in structure and some others; about 2.2% of the full set was active somewhere.

SMILES | APP 5'UTR act | PPC-1+TRAIL kill | NF-kB expr up | C8 TRAIL sens | FLuc inh counter | FLuc act counter
COCCCn1c(N)c(C(=O)OCCOC)c2nc3ccccc3nc21 | . | . | . | . | . | .
CC(=O)C1CCC2C3CCC4CC(O)CCC4(C)C3CCC12C (stereo not drawn) | / | / | / | . | / | /
COc1ccc2nc(NC3=NCCN3)sc2c1 | . | . | . | . | 57.1 | .
CCOC(=O)[C@]12Cc3cc(Cl)ccc3[C@H]1N(C1CCCCC1)C(=O)c1cc(OC)ccc12 | / | / | / | 95.5 | / | /
O=S(=O)(c1cc(Cl)cc(Cl)c1)N1Cc2cc(-c3cccc(F)c3)ccc2-n2nncc2C1 | / | / | / | . | / | /
CCOC(=O)c1cc2ccccc2n1C1CCN(Cc2ccccc2)CC1 | / | / | / | . | / | /
COC1C(O)C(C)OC(OC2CCC3(C)C(CCC4C3C(O)CC3(C)C(C5=CC(=O)OC5)CCC43O)C2)C1O (stereo not drawn) | / | / | / | 68.1 | / | /
Cc1nc2ccccc2c(=O)n1-c1c(Cl)cccc1Cl | / | / | / | . | / | /
COc1ccc(CC2=NCCc3cc(OC)c(OC)cc32)cc1OC | / | / | / | . | / | /
CCOC(=O)[C@]12Cc3cc(C)ccc3[C@H]1N(C1CCCCC1)C(=O)c1ccccc12 | / | / | / | 92.1 | / | /
COc1ccc(-c2ccc3c(c2)CN(C(=O)NC2CCCCC2)Cc2cnnn2-3)cc1 | / | / | / | . | / | /
COc1ccc(Oc2cc(NC(=O)c3nn(C)cc3[N+](=O)[O-])cc([N+](=O)[O-])c2)cc1 | . | . | . | 87.8 | . | .
Oc1c(Cl)cccc1Cc1cc(Cl)cc(Cl)c1O | / | / | / | . | / | /
CC(C)(C)n1nnnc1C(CCc1ccccc1)N1CCC2(CC1)C(=O)NCN2c1ccccc1 (stereo not drawn) | / | / | / | . | / | /
Cc1cc(C=C2C(=O)N(C)C(=S)N(C)C2=O)c(C)n1C1CCCCC1 | . | . | . | . | . | .
COc1cc2cc(C(=O)N3CC(COS(C)(=O)=O)c4ccc(O)cc43)[nH]c2c(OC)c1OC (stereo not drawn) | / | / | / | 91.3 | / | /
C[C@H]1CCC/C=C/C2C[C@H](O)CC2[C@H](O)/C=C/C(=O)O1 (stereo partly drawn) | . | . | . | . | . | .
Cc1cc(C=C2C(=O)NC(=S)NC2=O)c(C)n1C1CCCC1 | . | . | . | . | 77.2 | .
CCCCn1nnnc1C(c1ccnc2ccccc12)N1CCC2(CC1)C(=O)NCN2c1ccccc1 (stereo not drawn) | / | / | / | . | / | /
C[C@]12CC[C@H](O)C[C@H]1CC[C@@H]1[C@@H]2CC[C@]2(C)[C@@H](C3=CC(=O)OC3)CC[C@]12O | / | / | / | . | / | /
CCOC(=O)c1cccc(C2=C(CNC(=O)c3nccs3)[C@H]3CC[C@@H](C2)N3Cc2ccccc2)c1 | / | / | / | . | / | /
CC12CCC(O)CC1CCC1C2CCC2(C)C(C3=CC(=O)OC3)CCC12O (stereo not drawn) | / | / | / | 64.0 | / | /
COc1ccc2c(c1)C13CCN4CC5=CCOC6CC(=O)N2C1C6C5CC43 (stereo not drawn) | / | / | / | . | / | /
CC1CCC(C(C)C)C(OC(=O)Cn2c(COc3ccccc3)[n+](C)c3ccccc32)C1 (stereo not drawn) | / | . | / | 52.7 | / | /
CCOC(=O)c1c(N)n(CCCOC(=O)c2ccco2)c2nc3ccccc3nc12 | . | . | . | 51.5 | . | .
SMILES | APP 5'UTR act | PPC-1+TRAIL kill | NF-kB expr up | C8 TRAIL sens | FLuc inh counter | FLuc act counter
CCOC(=O)[C@]12Cc3ccc(C)cc3[C@H]1N(C1CCCCC1)C(=O)c1cc(OC)ccc12 | / | / | / | 95.0 | / | /
C[C@]12CCC3C(CC[C@H]4C[C@@H](O)CC[C@]34C)[C@H]1C=CC2=O (stereo partly drawn) | / | / | / | . | / | /
c1ccc2sc(NC3=NCCN3)nc2c1 | . | . | . | . | . | .
COc1ccc(C(c2nnnn2-c2ccc3c(c2)OCCO3)N2CCC3(CC2)C(=O)NCN3c2ccccc2)cc1 (stereo not drawn) | / | / | / | . | / | /
CCOC(=O)C(=CNc1ccc(C(O)(C(=O)OCC)C(F)(F)F)cc1C)C(=O)OCC (stereo not drawn) | . | . | . | 72.7 | . | .
N#CC1c2ccccc2C=CN1C(=O)c1ccc(N(CCCl)CCCl)cc1 (stereo not drawn) | / | / | / | . | / | /
CC1CCC/C=C/C2CC(O)CC2C(O)/C=C/C(=O)O1 (stereo not drawn) | . | 57.1 | . | . | . | .
COC1CC2C=C(C)C=CC=CC(=O)NC(c3ccccc3)CC=CCCC(O)CC(=O)C2=C1O (stereo not drawn) | / | / | / | 96.7 | / | /
COc1ccc(NC(=O)c2cn(CCC#N)nc2-c2cccc([N+](=O)[O-])c2)cc1 | / | . | / | . | / | /
O=C1NC(=O)N(c2ccccc2)C(=O)/C1=C/C=C/c1ccco1 | / | . | / | . | / | /
COC(=O)C1CN(C#N)N(c2ccc(Cl)cc2)C12c1ccccc1-c1ccccc12 (stereo not drawn) | . | . | . | 91.3 | . | .
CC(C)(O)/C=C/C(=O)C(C)(O)C1C(O)CC2(C)C3CC=C4C(C=C(O)C(=O)C4(C)C)C3(C)C(=O)CC12C (stereo not drawn) | / | / | / | 62.4 | / | /
CC(=O)OC1CC(OC2C(O)CC(OC3C(O)CC(OC4CCC5(C)C(CCC6C5CC(O)C5(C)C(C7=CC(=O)OC7)CCC65O)C4)OC3C)OC2C)OC(C)C1OC1OC(CO)C(O)C(O)C1O (stereo not drawn) | / | / | / | 66.5 | / | /
CS(=O)(=O)c1ccc(C2=C(CNC(=O)c3ccc([N+](=O)[O-])cc3)[C@H]3CC[C@@H](C2)N3CCOc2ccccc2)cc1 | / | / | / | . | / | /
CCOC(=O)[C@]12Cc3ccc(C)cc3[C@H]1N(C1CCCCC1)C(=O)c1ccccc12 | / | / | / | 86.4 | / | /
CCOC(=O)[C@]12Cc3ccccc3[C@H]1N(C(C)C)C(=O)c1ccccc12 | / | / | / | . | / | /
COc1ccc(-n2nnnc2C(c2cccs2)N2CCC3(CC2)C(=O)NCN3c2ccccc2)cc1 (stereo not drawn) | / | / | / | . | / | /
COc1ccc(CCN)cc1S(N)(=O)=O | / | / | / | . | / | /
CCOC(=O)[C@]12Cc3cc(OC)ccc3[C@H]1N(C)C(=O)c1cc(OC)ccc12 | / | / | / | . | / | /
CCOC(=O)[C@]12Cc3c(cc(OC)c(OC)c3OC)[C@H]1N(C1CCCCC1)C(=O)c1ccccc12 | / | / | / | 90.3 | / | /
CN(C)c1ccc(/C=C/C=C2/C(=O)NC(=O)N(c3ccccc3)C2=O)cc1 | . | . | . | . | 52.9 | .
CCOC(=O)[C@]12Cc3cc(Cl)ccc3[C@H]1N(C)C(=O)c1cc(OC)ccc12 | / | / | / | . | / | /
CCOC(=O)C(O)(c1ccc(NC(=O)c2ccc(Cl)c(Cl)c2)cc1)C(F)(F)F (stereo not drawn) | / | . | / | . | / | /
C[C@]12CC[C@H](O)C[C@H]1CC[C@@H]1[C@@H]2C[C@@H](O)[C@]2(C)[C@@H](C3=CC(=O)OC3)CC[C@]12O | / | / | / | 56.0 | / | /
CC12CCC(O)CC1CCC1C2CCC2(C)C(C3=CC(=O)OC3)C(O)CC12O (stereo not drawn) | / | / | / | 57.6 | / | /

Screening results as filed in PubChem.
